# Only some compounds are listed: those with a hit (about 1.9% of all), similar ones and a draw of the others.
# procasp7 counter – counter-screen for procaspase-3 activators: activators of human procaspase-7. activation, % at 8.5 µM. 330,000 compounds, 0.093% hits. recombinant procaspase-7, Ac-DEVD-pNA absorbance 405 nm; D23A/D198A/D206A triple mutant, cannot self-cleave; scale: DMSO 0, 5 µM enzyme 100. AID 463210;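 active = percent activation above the screen-wide mean plus 3 SD, cut at about 25% in these data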
#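 signal = Epi-absorbance of released pNA at 405 nm, two timepoints | assay system = Uncleavable procaspase-7 mutant enzyme | reagent = Ac-DEVD-pNA substrate, 400 µM as added | times = 1 h enzyme–compound preincubation and 2 h substrate reaction, both 25 °C | benchmarks = low DMSO alone, high DMSO plus 5 µM PC-7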
# UBC13 inh – human UBC13 polyubiquitination inhibition; inhibition, % at 20 µM; AID 485273; 330,000 compounds, 0.47% hits; P61088; UBC13 polyubiquitin chain formation, TR-FRET; in the data active = inhibition above about 45%, passing the limit was not always enough
# proCasp3 act – activators of human procaspase-3; P42574; recombinant procaspase-3 D3A, Ac-DEVD-pNA absorbance 405 nm; activation, % at 8.5 µM; 330,000 compounds, 0.11% hits;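 active = activation above the mean of all tested compounds plus 3 SD, cut at about 21% in these data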;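 note: 0% = DMSO alone and 100% = DMSO wells spiked with extra 5 µM PC-3 D3A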
#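 System: Procaspase-3 D3A mutant. Medium: Zinc-free 300 mM NaCl, 50 mM HEPES, 0.01% Triton X-100. Schedule: 1 h preincubation plus 2 h reaction at 25 °C. Measured by: 405 nm absorbance of p-nitroaniline, reads at 0 and 120 min. Read-out: percent activation relative to control range.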
# IDE cell inh – inhibitors of human insulin-degrading enzyme in cells | P14735 | HEK cells, FAbetaB cleavage, fluorescence polarization | inhibition, % at 5.59 µM | 320,000 compounds, 0.41% hits | AID 434962;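 active = percent inhibition above the average of all tested compounds plus 3 SD, set per screening campaign, cut at about 16% in these data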;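 note: IDE supplied by intact live HEK cells; FP after avidin binding of uncleaved biotin substrate so inhibition keeps polarization high; 0% = DMSO wells and 100% = 60 µM reference IDE inhibitor Ii1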
# Target sequence (P14735 whole entry, looked up): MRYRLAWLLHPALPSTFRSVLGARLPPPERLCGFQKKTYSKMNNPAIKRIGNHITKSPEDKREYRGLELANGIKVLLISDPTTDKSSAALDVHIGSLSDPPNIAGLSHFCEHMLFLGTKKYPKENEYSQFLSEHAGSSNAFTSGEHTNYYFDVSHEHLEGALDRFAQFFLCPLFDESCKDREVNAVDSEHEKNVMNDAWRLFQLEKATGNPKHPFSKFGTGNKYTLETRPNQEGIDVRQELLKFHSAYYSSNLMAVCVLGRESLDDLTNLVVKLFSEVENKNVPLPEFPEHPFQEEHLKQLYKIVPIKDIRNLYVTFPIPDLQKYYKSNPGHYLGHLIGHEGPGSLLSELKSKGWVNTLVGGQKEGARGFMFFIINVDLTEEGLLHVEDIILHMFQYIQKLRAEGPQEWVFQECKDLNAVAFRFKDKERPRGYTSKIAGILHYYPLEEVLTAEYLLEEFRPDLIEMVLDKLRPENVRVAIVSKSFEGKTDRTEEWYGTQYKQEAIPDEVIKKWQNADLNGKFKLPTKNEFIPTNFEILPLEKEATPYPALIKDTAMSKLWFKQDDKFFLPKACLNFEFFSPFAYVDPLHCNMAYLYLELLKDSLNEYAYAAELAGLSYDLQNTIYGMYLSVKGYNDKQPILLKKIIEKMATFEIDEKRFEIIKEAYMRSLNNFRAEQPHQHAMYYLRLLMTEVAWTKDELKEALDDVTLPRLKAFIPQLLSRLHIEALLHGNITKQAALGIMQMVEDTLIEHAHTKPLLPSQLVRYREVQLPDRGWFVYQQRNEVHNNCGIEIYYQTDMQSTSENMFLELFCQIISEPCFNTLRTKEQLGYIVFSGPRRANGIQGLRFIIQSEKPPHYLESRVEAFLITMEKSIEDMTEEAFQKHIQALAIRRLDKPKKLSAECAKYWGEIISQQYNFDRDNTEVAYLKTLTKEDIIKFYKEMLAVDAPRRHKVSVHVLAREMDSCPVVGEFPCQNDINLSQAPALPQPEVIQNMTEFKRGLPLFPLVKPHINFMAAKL
# IDE cell activ – activators of human insulin-degrading enzyme in cells. HEK cells, FAbeta-B cleavage, fluorescence polarization; 0% vehicle, 100% cell-free pure enzyme wells. 340,000 compounds, 0.073% hits. activation, % at 5.96 µM. P14735. AID 493087;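 active = activation above the mean of all tested compounds plus 3 SD, set per screening campaign, cut at about 17% in these data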
# PHOSPHO1 inh – inhibitors of human PHOSPHO1 phosphatase. recombinant PHOSPHO1, absorbance phosphatase assay. inhibition, % at 13.3 µM. AID 1565. 290,000 compounds, 1.1% hits; in the data active = inhibition above about 60%
# An asterisk follows results filed as active; ? = inconclusive; . = no result given.
SMILES,procasp7 counter,UBC13 inh,proCasp3 act,IDE cell inh,IDE cell activ,PHOSPHO1 inh
CCN(CC(=O)Nc1c(F)cccc1F)C(=O)CSC(=S)N1CCCC1,-0.7,-5.4,-5.5,0.8,5.3,.
CC1CCC2(CC1)NC(=O)N(CC(=O)Nc1cccc(C#N)c1)C2=O (stereo unspecified),-7.7,3.4,1.3,-0.3,0.5,.
Oc1cccc(Nc2c3ccccc3nc3ccccc23)c1,-8.9,-63.4,-12.2,-4.9,0.4,60.8*
COc1ccc2[nH]cc(CCNC(=O)Nc3ccccc3C)c2c1,-2.6,38.8,3.9,1.6,3.5,7.8
COc1ccc(N2CCN(C(=O)CN(c3cccc(Br)c3)S(C)(=O)=O)CC2)cc1,4.5,0.8,0.0,-1.2,0.1,-29.3
CCn1c(Cn2nnc(-c3ccccc3)n2)nnc1SCC(=O)Nc1ccc(C(C)=O)cc1,7.2,-0.7,-2.7,-1.1,3.8,45.9
O=C(CN1CCN(CN2C(=O)NC3(CCCCCC3)C2=O)CC1)Nc1cccc(F)c1,15.0,-2.1,0.2,-2.5,0.2,.
O=C(CSc1nc2[nH]ncc2c(=O)[nH]1)Nc1ccccc1,9.6,10.8,8.1,4.5,-2.8,8.6
Cc1cc(C)c2c(N)c(S(=O)c3ccc(C(C)(C)C)cc3)sc2n1 (stereo unspecified),-6.7,6.0,-10.3,1.8,0.4,106.0*
COc1ccc(C2C=C(c3ccc(Cl)cc3)Nc3nc(NC(C)=O)nn32)cc1 (stereo unspecified),2.1,3.9,7.7,20.3*,.,1.7
O=C(Nc1ccc(C2=NCCN2)cc1)c1ccc(Cl)c(C(=O)Nc2ccc(C3=NCCN3)cc2)c1,2.7,106.4*,-0.1,0.5,.,38.1
CCCCOc1ncnc2c1[nH]c1ccc(C)cc12,-2.8,10.7,1.9,37.6*,.,18.9
CCn1c(SCC(=O)Nc2ccc(N(C)C)cc2)nnc1-c1cccc(C)c1,-9.7,6.7,-0.9,-4.0,-0.3,78.9*
O=C(NC1CCS(=O)(=O)C1)/C(=C/c1ccc(Cl)cc1)NC(=O)c1ccccc1 (stereo unspecified),4.7,7.7,-2.6,4.0,3.0,180.6*
COc1ccc(-c2cc(C(=O)Nc3ccc(C)c(C)c3)no2)cc1,-7.2,20.0,4.1,2.4,3.2,60.6*
COC(=O)c1ccc(NC(=O)c2snnc2-c2ccccc2)cc1,10.0,11.3,2.5,8.1,0.1,61.0*
COc1ccc(-c2oc(NC(=O)CSc3ncn[nH]3)c(C#N)c2-c2ccc(OC)cc2)cc1,8.8,-10.5,0.0,2.5,-10.4,71.2*
NC(=O)Nc1ccc(C(=O)OCC(=O)Nc2ccc(Cl)cn2)cc1,1.9,16.5,5.2,-1.8,-1.8,1.0
Cc1onc(-c2ccccc2Cl)c1C(=O)NCc1nnnn1-c1ccc(F)cc1,5.9,0.7,3.7,6.1,5.2,.
COc1ccccc1Nc1nc2ccc(C)cc2n2cnnc12,11.2,9.1,-3.5,6.0,1.9,26.5
CCc1cccc(NC(=O)CCCn2c(=O)[nH]c3ccsc3c2=O)c1,4.8,9.2,5.5,2.6,1.5,13.0
CCn1c(-c2cc(-c3cc(OC)ccc3OC)nc3ccccc23)n[nH]c1=S,2.8,18.0,-4.0,7.3,-6.7,90.2*
CC1CCN(C(=O)CSc2nncn2-c2ccccn2)CC1,-6.7,-6.7,8.3,2.0,-5.3,73.8*
Cc1cc(C)c2c(N)c(C(=O)C(C)(C)C)sc2n1,-9.6,-7.9,-10.3,-0.9,-3.9,48.4
O=C(Cc1cccc2ccccc12)N/N=C/c1ccc(Sc2cccc3cccnc23)o1,2.4,-4.4,-5.4,4.5,.,80.2*
SMILES,procasp7 counter,UBC13 inh,proCasp3 act,IDE cell inh,IDE cell activ,PHOSPHO1 inh
Cn1c(=O)c2c(nc(SCC(=O)O)n2Cc2cc3c(cc2Cl)OCO3)n(C)c1=O,-14.6,5.5,-6.7,3.0,5.3,63.7*
COc1cccc(/C=c2\sc3nc(-c4cccs4)nn3c2=O)c1OC,3.4,-3.0,-2.0,-5.2,3.0,70.6*
Cc1ccc2[nH]c3c(c2c1)CN(C(=O)CN1CCCCC1)CC3,1.5,0.9,-10.2,4.8,.,18.8
c1ccc(Cc2nnc3sc(-c4ccccn4)nn23)cc1,-9.4,-1.2,-1.2,1.5,-1.3,65.6*
CCOCCc1nn2c(=O)cc(CSCC(=O)Nc3cc(C)cc(C)c3)nc2s1,-1.2,-1.7,2.0,5.8,2.3,38.0
COc1ccc(C(=O)NNc2ccccc2)cc1OC,-3.7,8.3,-0.4,-4.6,2.3,76.8*
CC(C)(C)C1=Nn2c(nnc2-c2n[nH]c3c2CCC3)SC1,-17.5,-6.5,-3.4,3.9,1.4,68.3*
C#CCOCCOCCOCCNc1nc(N2CCN(C(=O)C([C@@H](C)O)n3cc([C@@H](N)CCCCN)nn3)CC2)nc(N2CCN(C(=O)[C@H](CC(N)=O)n3cc(C(N)[C@@H](C)CC)nn3)CC2)n1 (stereo partly specified),-2.8,21.1,0.7,4.1,0.1,.
NC(=O)c1sc2nc(N3CCCCC3)c3c(c2c1N)CCCC3,-10.1,?,-0.1,5.8,2.5,67.4*
O=C(NCc1ccccn1)c1ccc(N2CCCC2)c([N+](=O)[O-])c1,6.7,-31.3,6.1,-0.3,3.4,62.9*
COc1ccc(N2CCN(S(=O)(=O)c3c(C)nc4sccn4c3=O)CC2)cc1,-0.5,-2.8,2.7,-2.9,3.7,-19.3
c1ccc(CSc2nc3ccccc3[nH]2)cc1,-2.5,-6.8,7.2,1.8,-4.2,12.9
COc1cc(/C=c2\sc3nc(-c4ccncc4)nn3c2=O)ccc1OC(C)=O,.,.,.,.,.,86.6*
O=C(Nc1ccc2nc(-c3ccco3)c(-c3ccco3)nc2c1)N1CCN(c2ccccn2)CC1,-18.7,11.2,1.1,11.8,1.9,97.7*
Cc1ccc(OCCNC(=O)C(C)SCC(=O)Nc2ccc(F)cc2)cc1 (stereo unspecified),1.2,8.9,6.4,5.0,6.5,.
c1ccc(Cc2nnc3sc(-c4ccncc4)nn23)cc1,-15.5,7.8,2.7,7.1,1.1,79.6*
O=[N+]([O-])c1ccc(N2CCCCC2)cc1N1CCOCC1,-8.1,-32.9,3.6,-1.6,-0.5,3.9
NC(=O)N/N=C/c1ccccc1OCc1cccc2ccccc12,16.5,9.3,3.9,2.7,-3.1,44.0
COc1ccccc1C(=O)Nc1nnc(SCC(=O)NCC2CCCO2)s1 (stereo unspecified),-12.8,-0.7,1.7,2.2,8.4,13.0
COc1ccccc1Nc1nnc(SCC(=O)c2cc(C)n(CC3CCCO3)c2C)s1 (stereo unspecified),5.6,-4.1,-7.7,-6.7,7.7,93.4*
C[N+]1=C2CCCCCN2C(O)(c2ccccc2)C1 (stereo unspecified),-7.9,2.9,-12.1,-8.1,1.6,86.0*
COc1cccc2c1C(=O)c1ccc3ccccc3c1C2=O,-8.4,-7.8,-8.3,2.9,5.2,86.8*
Cc1ccc(NC(=S)NNC(=O)c2cn(C)nc2C)cc1,-8.8,7.7,-14.0,2.1,2.1,88.9*
Cc1cccc(NC(=O)Cn2cnc(S(=O)(=O)N3CCCC3)c2)c1C,0.9,-6.9,8.9,-0.5,6.9,11.6
Cc1ccc(S(=O)(=O)N2CCN(C(=O)CSCc3ccc(C(C)C)cc3)CC2)cc1,4.2,10.3,-0.6,6.7,3.3,.
